ChEMBL document CHEMBL1151733, “Pirinixic acid derivatives as novel dual inhibitors of microsomal prostaglandin E2 synthase-1 and 5-lipoxygenase” (J Med Chem, 2008)
Each block holds one compound with its values, some of them ahead of it. Activity calls are given as the source filed them. The calls are words filed in the database; no cut-off is given here.

Experiments:
[1] = biological target: T1, Prostaglandin G/H synthase 2 (Homo sapiens, UniProt P35354); assay: Inhibition of human recombinant COX2
T1 sequence (P35354 whole entry): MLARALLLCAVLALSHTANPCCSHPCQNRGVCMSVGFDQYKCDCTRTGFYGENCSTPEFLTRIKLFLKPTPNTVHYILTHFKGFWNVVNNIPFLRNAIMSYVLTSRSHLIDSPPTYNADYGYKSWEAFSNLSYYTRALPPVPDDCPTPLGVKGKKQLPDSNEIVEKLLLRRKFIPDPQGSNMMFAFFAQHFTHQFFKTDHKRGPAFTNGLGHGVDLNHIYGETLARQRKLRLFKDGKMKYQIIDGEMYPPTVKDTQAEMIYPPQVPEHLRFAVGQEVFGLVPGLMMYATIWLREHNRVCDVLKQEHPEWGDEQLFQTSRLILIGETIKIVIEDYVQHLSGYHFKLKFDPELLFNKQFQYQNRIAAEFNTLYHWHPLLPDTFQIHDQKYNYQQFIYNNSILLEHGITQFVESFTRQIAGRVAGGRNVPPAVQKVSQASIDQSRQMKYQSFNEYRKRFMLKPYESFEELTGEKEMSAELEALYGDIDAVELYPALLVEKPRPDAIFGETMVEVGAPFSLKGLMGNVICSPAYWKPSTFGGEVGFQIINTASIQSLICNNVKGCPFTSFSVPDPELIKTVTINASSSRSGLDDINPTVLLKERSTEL
How it was run: (§1)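 Ovine COX-1 (50 units) or human recombinant COX-2 (20 units) in 100 mM Tris pH 8 with 5 mM glutathione, 5 µM hemoglobin and 100 µM EDTA. Compound preincubation 5 min at 4 °C, then prewarming 60 s at 37 °C. AA added at 5 µM for COX-1 or 2 µM for COX-2, reacted 5 min at 37 °C. 12-HHT extracted and quantified by HPLC. Mean ± SE, n = 3.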

[2] = biological target: T2, Prostaglandin E synthase (Homo sapiens) (UniProt O14684); assay: Inhibition of PGES1 in human A549 cell microsome assessed as PGE2 formation at 10 uM by cell-free assay relative to control; set-up: scale not given: the % may be the effect or the level left
T2 sequence (whole entry): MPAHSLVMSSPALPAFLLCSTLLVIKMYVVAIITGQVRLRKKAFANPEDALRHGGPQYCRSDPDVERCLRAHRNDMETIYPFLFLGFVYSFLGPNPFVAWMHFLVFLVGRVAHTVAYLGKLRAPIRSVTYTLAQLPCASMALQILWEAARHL
How it was run: (§2)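 Microsomes from A549 cells grown with IL-1β (1 ng/mL, 72 h), diluted in 0.1 M potassium phosphate pH 7.4 with 2.5 mM glutathione. Compound or DMSO added 15 min before PGH₂ (20 µM final). Reaction ran 1 min at 4 °C and was stopped with FeCl₂/citric acid. PGE₂ isolated by C18 SPE, then RP-HPLC with UV at 195 nm against 11β-PGE₂ internal standard.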

[3] = biological target: T3, Polyunsaturated fatty acid 5-lipoxygenase (Homo sapiens) (UniProt P09917); assay: Inhibition of 5-LO in human PMNL cells at 10 uM relative to control; assay type: cell-based; set-up: scale not given: the % may be the effect or the level left
T3 sequence (whole entry): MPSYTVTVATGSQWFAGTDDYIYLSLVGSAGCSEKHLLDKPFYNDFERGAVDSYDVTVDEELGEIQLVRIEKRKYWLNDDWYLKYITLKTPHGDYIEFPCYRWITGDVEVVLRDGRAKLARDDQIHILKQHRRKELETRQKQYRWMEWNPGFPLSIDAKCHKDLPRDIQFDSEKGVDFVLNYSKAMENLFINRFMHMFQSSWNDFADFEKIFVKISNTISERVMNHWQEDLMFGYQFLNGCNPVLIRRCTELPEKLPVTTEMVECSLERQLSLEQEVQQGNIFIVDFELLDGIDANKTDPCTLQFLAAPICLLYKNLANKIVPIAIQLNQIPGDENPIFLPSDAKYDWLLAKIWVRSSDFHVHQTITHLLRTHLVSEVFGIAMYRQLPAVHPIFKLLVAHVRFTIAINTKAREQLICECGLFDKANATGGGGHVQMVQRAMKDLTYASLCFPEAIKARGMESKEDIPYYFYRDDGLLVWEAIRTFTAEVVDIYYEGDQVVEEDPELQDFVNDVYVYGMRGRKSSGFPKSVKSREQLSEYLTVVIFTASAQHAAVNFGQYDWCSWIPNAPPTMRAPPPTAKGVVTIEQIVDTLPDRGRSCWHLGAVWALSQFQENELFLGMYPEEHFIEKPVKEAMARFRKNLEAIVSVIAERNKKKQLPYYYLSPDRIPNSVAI
How it was run: (§3)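 Freshly isolated human PMNL from leukocyte concentrates of healthy donors, 5 × 10⁶ cells/mL in PBS pH 7.4 with 1 mg/mL glucose and 1 mM CaCl₂. Preincubated with compound 15 min at RT, then stimulated with 2.5 µM A23187 plus 20 µM AA for 10 min at 37 °C. Stopped with methanol; LTB₄, its all-trans isomers and 5-H(P)ETE quantified by HPLC with PGB₁ internal standard.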

[4] = biological target: T4, Prostaglandin G/H synthase 1 (Ovis aries, UniProt P05979); assay: Inhibition of ovine COX1; how it was run: as §1
T4 sequence (P05979 whole entry): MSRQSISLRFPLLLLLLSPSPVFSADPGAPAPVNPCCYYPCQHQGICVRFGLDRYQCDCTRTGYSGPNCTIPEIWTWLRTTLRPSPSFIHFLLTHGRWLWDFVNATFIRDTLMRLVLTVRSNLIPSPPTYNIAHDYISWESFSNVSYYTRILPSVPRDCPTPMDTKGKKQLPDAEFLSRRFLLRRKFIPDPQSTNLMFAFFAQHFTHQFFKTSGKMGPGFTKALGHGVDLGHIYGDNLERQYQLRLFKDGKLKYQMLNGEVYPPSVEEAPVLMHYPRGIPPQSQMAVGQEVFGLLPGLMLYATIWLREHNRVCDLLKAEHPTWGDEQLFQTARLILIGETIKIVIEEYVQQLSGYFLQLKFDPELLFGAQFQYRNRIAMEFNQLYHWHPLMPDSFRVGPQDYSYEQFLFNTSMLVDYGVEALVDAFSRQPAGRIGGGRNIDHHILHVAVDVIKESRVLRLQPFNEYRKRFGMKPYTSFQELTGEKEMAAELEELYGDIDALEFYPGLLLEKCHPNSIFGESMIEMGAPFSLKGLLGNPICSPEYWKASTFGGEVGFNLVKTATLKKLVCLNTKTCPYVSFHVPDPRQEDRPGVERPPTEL

[5] = biological target: T5, Polyunsaturated fatty acid 5-lipoxygenase (Homo sapiens, UniProt P09917); assay: Inhibition of human recombinant 5-LO expressed in Escherichia coli by cell-free assay
T5 sequence (P09917 whole entry): T3 sequence (whole entry)
How it was run: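 Human 5-LO expressed in E. coli MV1190 (pT3-5LO) at 27 °C, partially purified from the 100000g lysate supernatant. Held in PBS pH 7.4 with 1 mM EDTA and 1 mM ATP with compound for 10 min at 4 °C, warmed 30 s at 37 °C, then started with 2 mM CaCl₂ plus 20 µM AA. After 10 min at 37 °C, stopped with cold methanol; products measured by HPLC.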

[6] = biological target: T5, Polyunsaturated fatty acid 5-lipoxygenase; assay: Inhibition of 5-LO in PMNL cells; assay type: cell-based; how it was run: as §3
[7] = biological target: T6, Prostaglandin G/H synthase 1 (Ovis aries) (UniProt P05979); assay: Inhibition of ovine COX1 assessed as remaining activity at 10 uM relative to control; how it was run: as §1
T6 sequence (whole entry): T4 sequence (P05979 whole entry)

[8] = biological target: T7, Prostaglandin G/H synthase 2 (Homo sapiens) (UniProt P35354); assay: Inhibition of human recombinant COX2 assessed as remaining activity at 10 uM relative to control; how it was run: as §1
T7 sequence (whole entry): T1 sequence (P35354 whole entry)

Prostaglandin E synthase = biological target: T8, Prostaglandin E synthase (Homo sapiens, UniProt O14684); assay: Inhibition of PGES1 in human A549 cell microsome assessed as PGE2 formation by cell-free assay; how it was run: as §2
T8 sequence (O14684 whole entry): T2 sequence (whole entry)

- IC50 [1]: > 10 µM
- Activity [2]: 59%
- IC50 [4]: > 10 µM
SMILES: CCCCCCC(Sc1nc(Cl)cc(Nc2ccc3ncccc3c2)n1)C(=O)O (configuration not stated)

- IC50 [1]: > 10 µM
- Activity [2]: 36.8%
- Activity [3]: 2.8%
- IC50 [5]: 0.8 µM
- IC50 [4]: > 10 µM
SMILES: CCCCCC[C@@H](Sc1nc(Cl)cc(Nc2ccc(-c3ccc(C#N)cc3)cc2)n1)C(=O)O

- IC50 [1]: > 10 µM
- IC50 [6]: 0.4 µM
- Activity [2]: 26.1%
- Activity [3]: 2.7%
- IC50 [5]: 1.5 µM
- Activity [7]: 66%
- Activity [8]: 61.2%
- IC50 [4]: > 10 µM
SMILES: CCCCCCC(Sc1nc(Cl)cc(Nc2ccc(-c3ccc(C#N)cc3)cc2)n1)C(=O)O (configuration not stated)

- IC50 [1]: > 10 µM
- IC50 [6]: 0.7 µM
- Activity [2]: 21.7%
- Activity [3]: 4.1%
- IC50 (Prostaglandin E synthase): 1.6 µM
- IC50 [5]: 1.5 µM
- Activity [7]: 52.3%
- Activity [8]: 57.1%
- IC50 [4]: > 10 µM
SMILES: CCCCCCC(Sc1nc(Cl)cc(Nc2ccc(-c3ccccc3)cc2)n1)C(=O)O (configuration not stated)

Second part, the compound before the results:

SMILES: O=C(O)CSc1nc(OCCc2ccccc2)cc(OCCc2ccccc2)n1
- IC50 [1]: > 10 µM
- Activity [2]: 66.4%
- Activity [3]: 40.6%
- IC50 [4]: > 10 µM

SMILES: CCCCCCC(Sc1nc(Cl)cc(Oc2ccc3ncccc3c2)n1)C(=O)O (configuration not stated)
- IC50 [1]: > 10 µM
- Activity [2]: 67.4%
- IC50 [4]: > 10 µM

SMILES: CCCCCCC(Sc1nc(Cl)cc(NCc2ccc(-c3ccccc3)cc2)n1)C(=O)OCC (configuration not stated)
- IC50 [1]: > 10 µM
- Activity [2]: inactive
- Activity [3]: 80.2%
- IC50 [4]: > 10 µM

SMILES: CCCCCCC(Sc1nc(Cl)cc(NCc2ccc3ncccc3c2)n1)C(=O)O (configuration not stated)
- IC50 [1]: > 10 µM
- Activity [2]: 85.7%
- IC50 [4]: > 10 µM

SMILES: Cc1cccc(Nc2cc(Cl)nc(SCC(=O)O)n2)c1C [PIRINIXIC ACID]
- IC50 [1]: > 10 µM
- Activity [2]: inactive
- IC50 [4]: > 10 µM

SMILES: Cc1cccc(Nc2cc(Cl)nc(SC(C)C(=O)O)n2)c1C (configuration not stated)
- IC50 [1]: > 10 µM
- Activity [2]: inactive
- IC50 [4]: > 10 µM

SMILES: CCCCCCC(Sc1nc(Cl)cc(Nc2cccc(C)c2C)n1)C(=O)O (configuration not stated)
- IC50 [1]: > 10 µM
- Activity [2]: 31.9%
- IC50 [5]: 6.5 µM
- Activity [7]: 75.2%
- Activity [8]: 62%
- IC50 [4]: > 10 µM

SMILES: CCCCCCC(Sc1nc(Cl)cc(NCCOc2ccccc2)n1)C(=O)O (configuration not stated)
- IC50 [1]: > 10 µM
- Activity [2]: 79.9%
- Activity [3]: 28%
- IC50 [4]: > 10 µM

SMILES: CCCCC(Sc1nc(OCCc2ccccc2)cc(OCCc2ccccc2)n1)C(=O)O (configuration not stated)
- IC50 [1]: > 10 µM
- Activity [2]: 43.1%
- Activity [3]: 2.7%
- IC50 [4]: > 10 µM

SMILES: Cc1cccc(Nc2cc(Cl)nc(SC(C(=O)O)c3ccccc3)n2)c1C (configuration not stated)
- IC50 [1]: > 10 µM
- Activity [2]: 74.6%
- IC50 [4]: > 10 µM
